KCNK3 inh – human KCNK3 channel inhibition, primary screen; B-score at 10 µM; O14649; AID 602410; CHO-KCNK3 thallium flux, FluxOR fluorescence; hits give low values; hit rate 0.84% among 340,000;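 active = B-score under library mean minus 4 SD, starting fluorescence ratio at most library mean plus 5 SD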;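 note: more negative B-score means stronger inhibition of thallium flux through KCNK3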
Target sequence (O14649 whole entry, looked up): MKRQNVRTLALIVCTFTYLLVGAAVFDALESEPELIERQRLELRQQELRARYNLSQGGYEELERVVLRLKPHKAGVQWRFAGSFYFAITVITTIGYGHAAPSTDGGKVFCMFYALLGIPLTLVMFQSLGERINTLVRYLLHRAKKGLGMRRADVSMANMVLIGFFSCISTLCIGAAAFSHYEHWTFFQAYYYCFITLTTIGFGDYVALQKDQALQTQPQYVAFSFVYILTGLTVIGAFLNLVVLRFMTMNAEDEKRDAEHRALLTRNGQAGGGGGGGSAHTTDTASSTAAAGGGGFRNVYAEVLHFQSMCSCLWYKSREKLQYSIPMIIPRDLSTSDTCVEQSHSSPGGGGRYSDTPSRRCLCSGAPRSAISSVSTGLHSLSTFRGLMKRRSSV
KCNQ1 pot – potentiates or activates the human KCNQ1 potassium channel. P51787. CHO-K1 KCNQ1, thallium flux FluxOR fluorescence; hits give high values. B-score at 10 µM. hit rate 0.35% among 310,000. AID 2648;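 active = fluorescence ratio B-score, a plate-corrected score, at least three library SD, with initial intensity B-score within 5 SD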
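Schedule – 37 °C overnight plating, 90-min dark dye load, 20-min compound pretreatment · System – stable KCNQ1 CHO-K1 line · Probe or stimulus – thallium- and potassium-containing depolarizing buffer · Measured by – kinetic FluxOR fluorescence, 10 s baseline plus 110 s post-stimulus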
hERG rescue – hERG (human) protection from proarrhythmic block; CHO-hERG, FluxOR thallium flux, dofetilide IC70 present; activation (rescue from dofetilide block), less the hit threshold, % at 10 µM; hit rate 0.51% among 310,000; AID 1511; Q12809;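 active = activation above the mean of controls blocked by dofetilide plus 5 SD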;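 note: thallium influx through hERG after potassium depolarization seen as dye fluorescence rise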
KCNQ1 inh – human KCNQ1 channel inhibition. CHO-K1 KCNQ1, FluxOR thallium flux fluorescence; hits give high values. hit rate 1.3% among 310,000. B-score at 10 µM. AID 2642. P51787;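 active = compounds whose thallium flux B-score, printed positive for inhibition, exceeds three library SD while starting fluorescence stays within three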;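 note: channel opened by potassium depolarization with thallium stimulus after 20 min compound exposure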
Kir21 inh – blocks the mouse Kir2.1 inward-rectifier potassium channel. HEK293-Kir2.1, FluxOR thallium flux fluorescence; hits give low values. B-score at 10 µM. hit rate 0.85% among 310,000. P35561;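 active = fluorescence ratio B-score at or below minus 3 SD of library scores, with starting-brightness B-score within 2 SD, cut at about -4.2 in these data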;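 note: channel flux triggered by added potassium and thallium sulfate stimulus; B-score of peak minus minimum fluorescence over baseline after thallium stimulus; more negative B-score means stronger Kir2.1 block with less thallium influx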
KCNK9 block – blocks the human KCNK9 two-pore domain potassium channel; Q9NPC2; HEK293 KCNK9, FluxOR thallium flux fluorescence; hits give low values; B-score at 10 µM; hit rate 1.2% among 310,000;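 active = ratio B-score over 3 SD below the library mean, with starting fluorescence within 5 SD of its mean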;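 note: negative B-score means less thallium flux so channel inhibition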
Target sequence (Q9NPC2 whole entry, looked up, the tested form may be a part): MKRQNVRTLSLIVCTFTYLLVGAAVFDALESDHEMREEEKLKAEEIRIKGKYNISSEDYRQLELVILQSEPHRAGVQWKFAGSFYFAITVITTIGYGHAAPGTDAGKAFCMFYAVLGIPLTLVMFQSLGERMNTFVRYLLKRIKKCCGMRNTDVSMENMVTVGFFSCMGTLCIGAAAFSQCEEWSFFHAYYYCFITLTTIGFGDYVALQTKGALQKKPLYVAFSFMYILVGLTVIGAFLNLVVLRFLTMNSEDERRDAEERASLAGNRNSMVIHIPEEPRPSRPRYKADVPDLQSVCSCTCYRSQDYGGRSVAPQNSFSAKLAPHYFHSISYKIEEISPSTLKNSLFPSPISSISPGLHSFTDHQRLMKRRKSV
KCNK9 block conf – confirmation of human KCNK9 potassium channel inhibitors. shares compounds with KCNK9 block. HEK293 KCNK9 cells, FluxOR thallium flux fluorescence. inhibition, % at 10 µM. hit rate 43% among 4,900. AID 492992;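 active = thallium signal inhibited by more than 5 SD of the compound-free buffer control wells, on both duplicate plates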
Kir2-1 spec – mouse Kir2.1 off-target activity of KCNK9 modulators | AID 492993 | inhibition, % at 10 µM | shares compounds with KCNK9 block | hit rate 4% among 4,900 | Kir2.1 cells, FluxOR thallium flux fluorescence;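 active = thallium signal drop more than 5 SD beyond the mean of the no-compound control wells, seen in both duplicate plates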;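 note: signal is fluorescence rise after thallium addition divided by baseline fluorescence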
KCNK9 uninduced – non-induced cell nonspecific activity of KCNK9 modulators | shares compounds with KCNK9 block | non-induced KCNK9-HEK293, FluxOR thallium flux | inhibition, % at 10 µM | hit rate 40% among 4,900 | AID 492997;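 active = thallium signal drop beyond 5 SD of the untreated control mean, on both duplicate plates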
Of the large screens only hits and unclear results are named; the others gave an inactive call (follow-up assays come after a bar, where shown). Compounds with a hit are over-represented: about 3.7% of the library has one in this group of screens.

N#Cc1ccccc1Sc1ccccc1C(=O)OCC(=O)NC12CC3CC(CC(C3)C1)C2	KCNK9 block -8.5 | KCNK9 block conf 48% | Kir2-1 spec inactive | KCNK9 uninduced 30%
CC(C)N1CCN(Cc2ccoc2)CC1CCO (stereo unspecified)	none
CN(CC(=O)Nc1ccccc1N1CCCC1)S(=O)(=O)c1ccc(F)cc1	none
Cc1ccc(Cl)cc1N1CCN(S(=O)(=O)c2cccc(S(=O)(=O)N3CCCC3)c2)CC1	KCNK3 inh -11, KCNK9 block -10 | KCNK9 block conf 49% | Kir2-1 spec inactive | KCNK9 uninduced 32%
CCOc1cc(C2NC(=O)NC2=O)ccc1O (stereo unspecified)	none
CCN(Cc1ccccc1)C(=O)COc1cc(=O)n(CC)c2ccccc12	none | KCNK9 block conf inactive | Kir2-1 spec inactive | KCNK9 uninduced inactive
O=C(CCN1C(=O)/C(=C/c2ccccc2Cl)SC1=S)Nc1ccccc1C(=O)O	none | KCNK9 block conf inactive | Kir2-1 spec inactive | KCNK9 uninduced inactive
COc1ccc(Cn2c(-c3ccc(Br)cc3)c[n+]3ccccc23)cc1	none
O=C(COc1ccc(F)cc1)N1CCC(Cc2ccccc2)CC1	none
CCC(C(=O)O)N1C(=O)/C(=C/C(C)=C/c2ccccc2)SC1=S (stereo unspecified)	none | KCNK9 block conf inactive | Kir2-1 spec inactive | KCNK9 uninduced inactive
O=C(O)C1Nc2ccc(Br)cc2C2C=CCC12 (stereo unspecified)	none
CC(C)OC(=O)c1cccc(C(=O)Nc2cccc(NC(=O)c3cccc(C(=O)OC(C)C)n3)n2)n1	KCNK9 block -13 | KCNK9 block conf 64% | Kir2-1 spec inactive | KCNK9 uninduced inactive
O=C1CN(C(=O)c2ccco2)C(c2ccccc2)c2cc(Cl)ccc2N1 (stereo unspecified)	none
O=C(Nc1ccccc1)OCCCc1ccccc1	none | KCNK9 block conf inactive | Kir2-1 spec inactive | KCNK9 uninduced inactive
CCC(Cc1ccccc1)NC(=O)c1cc(S(=O)(=O)N2CCCCC2)c[nH]1 (stereo unspecified)	none
O=C(Nc1cccc(-c2nnc(-c3ccccc3)o2)c1)c1ccc(Br)o1	KCNK9 block -19.8 | KCNK9 block conf 44.0% | Kir2-1 spec inactive | KCNK9 uninduced inactive
Cc1cccc(N2C(=O)C3CCC(c4ccccc4)CC3C2=O)c1 (stereo unspecified)	none | KCNK9 block conf inactive | Kir2-1 spec inactive | KCNK9 uninduced inactive
Cc1ccc(/C=C2\SC(=S)N(C(Cc3ccccc3)C(=O)O)C2=O)cc1 (stereo unspecified)	none | KCNK9 block conf inactive | Kir2-1 spec inactive | KCNK9 uninduced inactive
Cc1cccnc1NC(=S)NC(=O)c1oc2ccccc2c1C	none
CC(C)(C)c1cc(OS(C)(=O)=O)ccc1O	none
Cc1nnc(SCc2ccc(Cl)cc2)nc1/C=C/N(C)C	none | KCNK9 block conf inactive | Kir2-1 spec inactive | KCNK9 uninduced inactive
O=C(CN(CCc1ccccc1)S(=O)(=O)c1ccc(Cl)cc1)N/N=C/c1ccccc1C(=O)O	none
O=C(O)CC1S/C(=N/N=C/c2ccccn2)NC1=O (stereo unspecified)	none
CSc1ccc(C(=O)C2CCCN(C(=O)c3cccc(N4CCOCC4)c3)C2)cc1 (stereo unspecified)	none | KCNK9 block conf inactive | Kir2-1 spec inactive | KCNK9 uninduced inactive
COc1ccc(-n2c(SCC(=O)Nc3ccc(Cl)cc3)nc(O)c(Cc3ccccc3)c2=O)cc1	none | KCNK9 block conf inactive | Kir2-1 spec inactive | KCNK9 uninduced inactive
Cc1cc(C)n(-c2nc3ccccc3nc2N2CCCCCC2)n1	KCNK9 block -9.91 | KCNK9 block conf 33.0% | Kir2-1 spec inactive | KCNK9 uninduced 40.0%
CN(C)c1cc(N/N=C/c2ccccc2C(F)(F)F)nc(N(C)C)n1	none | KCNK9 block conf inactive | Kir2-1 spec inactive | KCNK9 uninduced inactive
CCOc1cc(/C=N/N=C2/NC(=O)C(CC(=O)O)S2)ccc1OCc1ccc(Cl)cc1Cl (stereo unspecified)	none | KCNK9 block conf inactive | Kir2-1 spec inactive | KCNK9 uninduced inactive
O=C(CNC(=O)c1sc2ccccc2c1Cl)NCc1cccc(C(F)(F)F)c1	none
CCCN(CC(=O)Nc1ccccc1OC)C(=O)CCNC(=O)c1ccccc1OC	none
Cc1ccc(-c2cc(-c3ccc(F)cc3)c(C#N)c(N)n2)o1	none
CCOC(=O)C1NC(=O)CC1c1ccccc1 (stereo unspecified)	none
COc1ccc(C2C(C(=O)c3ccco3)=C(O)C(=O)N2c2nnc(C)s2)cc1 (stereo unspecified)	none
Cc1nc(Cl)c(C#N)cc1-c1ccccc1	none
COc1cc(C(=O)Nc2nnc(C)s2)c([N+](=O)[O-])cc1OC	none
Cc1[nH]c2ccccc2c1/C=C(\C#N)C(=O)NCc1ccccc1	none
CCC(NC(=O)C1CCCC1)c1ccccc1 (stereo unspecified)	none
Cc1ccc(NC(=O)O/N=C2\CCCCC2c2ccc([N+](=O)[O-])cc2[N+](=O)[O-])cc1 (stereo unspecified)	KCNK9 block -10 | KCNK9 block conf 65% | Kir2-1 spec inactive | KCNK9 uninduced 32%
CCOc1cc(/C=N/Nc2nc3ccccc3[nH]2)cc(Br)c1OCC(=O)N(C)C	KCNK9 block -11.3 | KCNK9 block conf 57.5% | Kir2-1 spec inactive | KCNK9 uninduced inactive
CC(C)CN1CCN(CCCOC(=O)Nc2cccc3ccccc23)CC1C (stereo unspecified)	none (no result: KCNQ1 pot, hERG rescue, KCNQ1 inh, Kir21 inh, KCNK9 block)
CC(C)(C)C(=O)Nc1ccccc1C(=O)OCC(=O)c1ccc2c(c1)OCCO2	KCNK9 block -18 | KCNK9 block conf 62% | Kir2-1 spec inactive | KCNK9 uninduced 32%
COC(=O)CSc1nc2[nH]ncc2c(=O)[nH]1	none

Bioassay records: PubChem BioAssay, Johns Hopkins Ion Channel Center
